Source: ChEMBL document CHEMBL1125318, “4-substituted thiophene- and furan-2-sulfonamides as topical carbonic anhydrase inhibitors” (J Med Chem, 1992)
“And” between values parts separate entries of the source, which are not always exact repeats. Identical values can stand only once. The source made the active and inactive calls. No cut-off for these calls is given here.

How the values were obtained:
Carbonic anhydrase 2 [1] = molecular target: T1, Carbonic anhydrase 2 (Homo sapiens, UniProt P00918); assay: Inhibition of human carbonic anhydrase II; settings: read-out: I50
Summary of the method: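 CA II was affinity-purified from human erythrocytes. CO2 hydration was assayed by pH stat in 0.02 M Tris chloride, pH 8.6, at 2 °C with CO2–air (5:95) bubbled at 150 mL/min. The 0.025 N NaOH volume needed to hold pH 8.3 over 3 min was recorded, with inhibitor added before enzyme. I50 was read from semilog plots of % inhibition versus log concentration.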

[2] = Solubility (pH 7.4, 25 degree C); format: physicochemical; settings: buffer, read-out: S
[3] = Aqueous solubility (25 degree C); format: physicochemical; settings: read-out: S
Oryctolagus cuniculus [4] = assay: Ability to penetrate the albino rabbit eye and to inhibit the target enzyme in an homogenate of the iris-ciliary body at 1 hr postdosing, ex vivo when dosed in 0.1% aqueousi (hydroxymethyl) cellulose.; format: functional
Summary of the method: (§1)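 Albino rabbits received one 50 μL drop of test suspension topically; 1 h after dosing the iris-ciliary body was homogenized and its carbonic anhydrase activity measured ex vivo. Screening used 0.5%, with lower concentrations for some compounds. Reference suspensions were given as 0.1% in 0.5% aqueous (hydroxyethyl)cellulose.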

Oryctolagus cuniculus [5] = assay: Ability to penetrate the albino rabbit eye and to inhibit the target enzyme in an homogenate of the iris-ciliary body at 1 hr postdosing, ex vivo when dosed in 0.5% aqueousi (hydroxymethyl) cellulose.; format: functional; summary of the method: as §1
[6] = Ionization constant (pKa); format: physicochemical
Summary of the method: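 The half-neutralization point was found by titration with 0.5 N NaOH and 0.5 N HCl in 30% EtOH–H2O using a glass electrode.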

[7] = Partition coefficient (logD7.4); format: physicochemical; settings: octanol/water, pH 7.4
Summary of the method: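 Compound was equilibrated between 1-octanol and 0.1 ionic strength pH 7.4 phosphate buffer; each phase was quantified by UV spectrophotometry.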

Oryctolagus cuniculus [8] = organism: Oryctolagus cuniculus; assay: Maximum Intraocular pressure reduction in alpha-CT rabbits at the dose (as a 50 microL drop of suspension in 0.5% aqueous cellulose); format: functional
Summary of the method: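 α-Chymotrypsinized rabbits received a 50 μL topical drop of test suspension. IOP was read before dosing and at 0.5, 1, 2, 3, 4 and 5 h after. The value is the maximum fall from the pre-dose reading. Parallel control groups got a drop of 0.5% aqueous (hydroxyethyl)cellulose.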

[9] = Solubility measured in water; format: physicochemical; settings: read-out: S
Summary of the method: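 Solubility was measured in water at 25 °C.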

Carbonic anhydrase 2 [10] = molecular target: T1, Carbonic anhydrase 2; assay: Compound was tested in vitro for binding affinity against human carbonic anhydrase II; (ki*10e-9)
Summary of the method: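 Fluorescence competition against dansylamide used purified human erythrocyte CA II (1×10^-7 M) and dansylamide (2×10^-6 M) in pH 7.4, 0.1 ionic strength phosphate buffer at 37 °C. Excitation was 280 nm and emission 460 nm, with stepwise addition of test compound in buffer.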

[11] = Solubility measured pH 7.4 at 25 degree C; format: physicochemical; settings: buffer, read-out: S
Oryctolagus cuniculus [12] = assay: Ability to penetrate the albino rabbit eye and to inhibit the target enzyme in an homogenate of the iris-ciliary body at 1 hr postdosing, ex vivo when dosed in 0.05% aqueousi (hydroxymethyl) cellulose.; format: functional; summary of the method: as §1

IC50 (Carbonic anhydrase 2 [1]) [nM] | Compound | Inhibition (Oryctolagus cuniculus [4]) [%] | Inhibition (Oryctolagus cuniculus [5]) | other results
26 | CCC(C)NCc1cccc(S(=O)(=O)c2csc(S(N)(=O)=O)c2)c1.Cl (centres undefined) | – | 72% | solubility [3]: 20000 µg/mL; pKa [6]: 9.05; logD [7]: 0.477; Max IOP reduction (Oryctolagus cuniculus [8]): -2.3 mmHg
5 | CC(C)CN(C)Cc1cc(S(=O)(=O)c2csc(S(N)(=O)=O)c2)ccc1O.Cl | 26 | 90% | –
9 | CC(C)CCNCc1cccc(C(=O)c2csc(S(N)(=O)=O)c2)c1.Cl | – | 82% | –
13 | CC(C)CNCc1ccc(S(=O)(=O)c2csc(S(N)(=O)=O)c2)cc1.Cl | 63 | 87% | Ki (Carbonic anhydrase 2 [10]): 6.5 nM
18 | CC(C)CNCc1ccccc1S(=O)(=O)c1csc(S(N)(=O)=O)c1.Cl | 47 | 62% | Ki (Carbonic anhydrase 2 [10]): 21.1 nM
2.1 | NS(=O)(=O)c1cc(S(=O)(=O)c2cccc(O)c2)cs1 | – | 86% | –
22 | CC(C)NCc1cccc(S(=O)(=O)c2csc(S(N)(=O)=O)c2)c1.Cl | – | 71% | –
4.8 | CC(C)CNCc1ccc(C(=O)c2csc(S(N)(=O)=O)c2)cc1.Cl | 77 | 87% | Max IOP reduction (Oryctolagus cuniculus [8]): inactive
3.2 | Cc1ccc(S(=O)(=O)c2csc(S(N)(=O)=O)c2)cc1 | – | 86% | –
14 | CC(C)CNCc1ccc(S(=O)(=O)c2csc(S(N)(=O)=O)c2)cc1O | – | – | –
36 | CC(C)(C)NCc1ccc(S(=O)(=O)c2csc(S(N)(=O)=O)c2)cc1.Cl | – | 61% | solubility [3]: 4500 µg/mL; pKa [6]: 9.3; logD [7]: -0.143
12 | CC(C)CNCc1cccc(S(=O)(=O)c2csc(S(N)(=O)=O)c2)c1.Cl | – | 84% | –
29 | CCCCNCc1ccc(S(=O)(=O)c2csc(S(N)(=O)=O)c2)cc1.Cl | 48 | 87% | –
13 | CC(C)CNCc1cccc(C(=O)c2csc(S(N)(=O)=O)c2)c1.Cl | – | 68% | Ki (Carbonic anhydrase 2 [10]): 14.5 nM

Second part, the molecule before the results:

Compound | IC50 (Carbonic anhydrase 2 [1]) [nM] | Inhibition (Oryctolagus cuniculus [4]) [%] | Inhibition (Oryctolagus cuniculus [5]) | other results
CCCCNCc1ccc(C(=O)c2csc(S(N)(=O)=O)c2)cc1.Cl | 12 | 68 | 95% | solubility [2]: 460 µg/mL; solubility [3]: 2400 µg/mL; pKa [6]: 9.32; logD [7]: 0.568
CN1CCN(Cc2ccccc2S(=O)(=O)c2csc(S(N)(=O)=O)c2)CC1.Cl | 23 | 65 | 77% | solubility [3]: > 64000 µg/mL; pKa [6]: 8.8; logD [7]: 1.13; Max IOP reduction (Oryctolagus cuniculus [8]): -2.7 mmHg
Cl.NS(=O)(=O)c1cc(C(=O)c2ccc(CN3CCOCC3)cc2)cs1 | 3.7 | – | 73% | solubility [2]: 70 µg/mL; solubility [9]: 12100 µg/mL; Ki (Carbonic anhydrase 2 [10]): 3.32 nM; pKa [6]: 9.28; logD [7]: 1.18; Max IOP reduction (Oryctolagus cuniculus [8]): -2.2 mmHg
Cc1ccc(S(=O)(=O)c2coc(S(N)(=O)=O)c2)cc1 | 4.2 | 36 | 96% | –
Cc1ccc(C(=O)c2csc(S(N)(=O)=O)c2)cc1 | 2 | – | 26% | –
NS(=O)(=O)c1cc(S(=O)(=O)c2ccc(O)cc2)cs1 | 5 | – | 82% | Ki (Carbonic anhydrase 2 [10]): 8 nM; pKa [6]: 9.2
NS(=O)(=O)c1cc(C(=O)c2ccc(O)cc2)cs1 | 2.5 | – | 83% | –
CC(C)CN(C)Cc1cc(C(=O)c2csc(S(N)(=O)=O)c2)ccc1O.Cl | 9 | – | 58% | –
CN1CCN(Cc2ccc(C(=O)c3csc(S(N)(=O)=O)c3)cc2)CC1.Cl | 4 | – | 90% | solubility [11]: 2000 µg/mL; solubility [9]: 5000 µg/mL; pKa [6]: 9.32; logD [7]: 0.362
CN(C)Cc1cc(S(=O)(=O)c2coc(S(N)(=O)=O)c2)ccc1O.Cl | 7 | 78 | 81% | Ki (Carbonic anhydrase 2 [10]): 2.34 nM and 4.9 nM
Cl.NS(=O)(=O)c1cc(S(=O)(=O)c2ccc(CNCc3ccccn3)cc2)cs1 | 8 | 75 | 92% | –
Cl.NS(=O)(=O)c1cc(C(=O)c2cccc(CN3CCOCC3)c2)cs1 | 5 | – | 90% | solubility [3]: 4800 µg/mL; Ki (Carbonic anhydrase 2 [10]): 10.8 nM; pKa [6]: 9.03; logD [7]: 1.11
COc1ccc(S(=O)(=O)c2coc(S(N)(=O)=O)c2)cc1 | 2.5 | 95 | 68% and 97% | pKa [6]: 6.32; logD [7]: 1.17
COc1ccc(S(=O)(=O)c2csc(S(N)(=O)=O)c2)cc1 | 45 | – | 68% | pKa [6]: 8.78
Cl.NS(=O)(=O)c1cc(C(=O)c2ccc(CNCc3ccccc3)cc2)cs1 | 2.4 | – | 81% | –
CN(C)Cc1cc(C(=O)c2csc(S(N)(=O)=O)c2)ccc1O.Cl | 6.4 | – | 59% | Ki (Carbonic anhydrase 2 [10]): 34.4 nM
NS(=O)(=O)c1cc(S(=O)(=O)c2ccc(O)cc2)co1 | 4.2 | 100 | 54% | –
Cl.NS(=O)(=O)c1cc(S(=O)(=O)c2ccc(CN3CCOCC3)cc2)cs1 | 7.6 | – | 83% | solubility [2]: 850 µg/mL; Ki (Carbonic anhydrase 2 [10]): 1.43 nM; pKa [6]: 8.84; logD [7]: 0.978
Cl.NS(=O)(=O)c1cc(S(=O)(=O)c2ccccc2CNCc2ccccn2)cs1 | 15 | 88 | 88% | Max IOP reduction (Oryctolagus cuniculus [8]): -6.5 mmHg
CNCc1ccc(C(=O)c2csc(S(N)(=O)=O)c2)cc1.Cl | 4.5 | 13 | 67% | –
CCN(CC)Cc1cc(S(=O)(=O)c2coc(S(N)(=O)=O)c2)ccc1O.Cl | 10 | 58 | 82% | Ki (Carbonic anhydrase 2 [10]): 4 nM
CCN(CC)Cc1cc(S(=O)(=O)c2csc(S(N)(=O)=O)c2)ccc1O.Cl | 9 | – | 71% | –
CCN(CC)Cc1ccc(S(=O)(=O)c2csc(S(N)(=O)=O)c2)cc1O.Cl | 16 | – | 84% | –
COc1ccc(C(=O)c2csc(S(N)(=O)=O)c2)cc1 | 3.2 | – | 31% | –
COc1ccc(C(=O)c2coc(S(N)(=O)=O)c2)cc1 | 2 | 13 | 67% | –
CCN(CC)Cc1cc(C(=O)c2csc(S(N)(=O)=O)c2)ccc1O.Cl | 7 | 54 | 55% | Ki (Carbonic anhydrase 2 [10]): 18.6 nM
CN1CCN(Cc2ccc(S(=O)(=O)c3csc(S(N)(=O)=O)c3)cc2)CC1.Cl | 11 | 90 | 92% | Inhibition (Oryctolagus cuniculus [12]): 29%; solubility [2]: > 56000 µg/mL; solubility [3]: > 43000 µg/mL; pKa [6]: 9.25; logD [7]: 0.38
CN(C)Cc1cc(S(=O)(=O)c2csc(S(N)(=O)=O)c2)ccc1O.Cl | 9 | 40 | 57% | –
